In ChEMBL document CHEMBL3244187, “Structure--activity relationships in cephalosporins prepared from penicillins. 2. Analogues of cephalexin substituted in the 3-methyl group” (J Med Chem, 1977):
In brackets after ≈: the same amount, converted by molar mass. Activity calls are given as the source filed them. The calls are words filed in the database; no cut-off is given here.

Tests used:
[1] = tested on: Klebsiella aerogenes; assay: Antibacterial activity against Klebsiella aerogenes after 18 hrs by serial dilution method; type: functional
Summary of the method: (§1)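 MICs by serial dilution on nutrient agar. Inoculum 0.001 mL of undiluted overnight broth culture. Plates incubated at 37 °C for 18 h before reading.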

[2] = tested on: Staphylococcus aureus; assay: Antibacterial activity against beta-lactamase producing benzylpenicillin-resistant Staphylococcus aureus Russell after 18 hrs by serial dilution method; type: functional
Summary of the method: (§2)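 MICs by serial dilution on nutrient agar. Inoculum 0.001 mL of undiluted overnight broth culture. Plates incubated 18 h at 37 °C before reading. The S. aureus Russell strain produces β-lactamase and resists benzylpenicillin.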

[3] = tested on: Proteus mirabilis; assay: Antibacterial activity against Proteus mirabilis after 18 hrs by serial dilution method; type: functional; summary of the method: as §1
[4] = tested on: Staphylococcus aureus; assay: Antibacterial activity against Staphylococcus aureus Oxford after 18 hrs by serial dilution method; type: functional; summary of the method: as §1
[5] = tested on: Salmonella typhi; assay: Antibacterial activity against Salmonella typhi after 18 hrs by serial dilution method; type: functional, Salmonella enterica subsp. enterica serovar Typhi; settings: Salmonella enterica; summary of the method: as §2
[6] = tested on: Escherichia coli; assay: Antibacterial activity against Escherichia coli after 18 hrs by serial dilution method; type: functional; summary of the method: as §1
[7] = tested on: Shigella sonnei; assay: Antibacterial activity against Shigella sonnei after 18 hrs by serial dilution method; type: functional; summary of the method: as §1
[8] = tested on: Morganella morganii; assay: Antibacterial activity against cephalosporin-resistant Proteus morganii after 18 hrs by serial dilution method; type: functional, organism-based; summary of the method: as §2
[9] = Drug level in mouse blood at 50 mg/kg, po after 30 mins by microbiological assay; type: ADME, organism-based; set-up: dose 50 mg/kg, route oral; settings: read-out: Drug uptake
Summary of the method: (§3)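 Mice given a single 50 mg/kg dose by the route in the line. Groups of five killed at each time point and blood taken from the cut axilla, heparinized and stored at 4 °C. Blood assayed the same day by large-plate microbiological assay with Sarcina lutea NCTC 8340, overnight at 30 °C. Standards made in mouse blood, with pH 7.2 phosphate-buffered saline as diluent.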

[10] = Drug level in mouse blood at 50 mg/kg, po after 10 mins by microbiological assay; type: ADME, organism-based; set-up: dose 50 mg/kg, route oral; settings: read-out: Drug uptake; summary of the method: as §3
[11] = Drug level in mouse blood at 50 mg/kg, po after 20 mins by microbiological assay; type: ADME, organism-based; set-up: dose 50 mg/kg, route oral; settings: read-out: Drug uptake; summary of the method: as §3
[12] = Drug level in mouse blood at 50 mg/kg, po after 1 hr by microbiological assay; type: ADME, organism-based; set-up: dose 50 mg/kg, route oral; settings: read-out: Drug uptake; summary of the method: as §3
[13] = Drug level in mouse blood at 50 mg/kg, po after 2 hrs by microbiological assay; type: ADME, organism-based; set-up: dose 50 mg/kg, route oral; settings: read-out: Drug uptake; summary of the method: as §3
[14] = Drug level in mouse blood at 50 mg/kg, po after 4 hrs by microbiological assay; type: ADME, organism-based; set-up: dose 50 mg/kg, route oral; settings: read-out: Drug uptake; summary of the method: as §3
[15] = tested on: Enterobacter cloacae; assay: Antibacterial activity against cephalosporin-resistant Enterobacter cloacae after 18 hrs by serial dilution method; type: functional, organism-based; summary of the method: as §2
[16] = tested on: Pseudomonas aeruginosa; assay: Antibacterial activity against cephalosporin-resistant Pseudomonas aeruginosa after 18 hrs by serial dilution method; type: functional, organism-based; summary of the method: as §2
[17] = Drug level in mouse blood at 50 mg/kg, sc after 10 mins by microbiological assay; type: ADME, organism-based; set-up: dose 50 mg/kg, route subcutaneous; settings: read-out: Drug uptake; summary of the method: as §3
[18] = Drug level in mouse blood at 50 mg/kg, sc after 30 mins by microbiological assay; type: ADME, organism-based; set-up: dose 50 mg/kg, route subcutaneous; settings: read-out: Drug uptake; summary of the method: as §3
[19] = Drug level in mouse blood at 50 mg/kg, sc after 20 mins by microbiological assay; type: ADME, organism-based; set-up: dose 50 mg/kg, route subcutaneous; settings: read-out: Drug uptake; summary of the method: as §3
[20] = Drug metabolism in mouse assessed as metabolite level in urine by Sarcina lutea antibacterial assay; type: ADME
Summary of the method: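 Urine from dosed mice run on paper strip chromatography in butanol-ethanol-water (4:1:5). Active zones located on agar plates seeded with Sarcina lutea.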

[21] = Drug level in mouse blood at 50 mg/kg, sc after 1 hr by microbiological assay; type: ADME, organism-based; set-up: dose 50 mg/kg, route subcutaneous; settings: read-out: Drug uptake; summary of the method: as §3
[22] = Drug level in mouse blood at 50 mg/kg, sc after 2 hrs by microbiological assay; type: ADME, organism-based; set-up: dose 50 mg/kg, route subcutaneous; settings: read-out: Drug uptake; summary of the method: as §3
[23] = Drug level in mouse blood at 50 mg/kg, sc after 4 hrs by microbiological assay; type: ADME, organism-based; set-up: dose 50 mg/kg, route subcutaneous; settings: read-out: Drug uptake; summary of the method: as §3
[24] = Drug level in mouse blood at 50 mg/kg, iv after 2 hrs by microbiological assay; type: ADME, organism-based; set-up: dose 50 mg/kg, route intravenous; settings: read-out: Drug uptake; summary of the method: as §3
[25] = Drug level in mouse blood at 50 mg/kg, iv after 30 mins by microbiological assay; type: ADME, organism-based; set-up: dose 50 mg/kg, route intravenous; settings: read-out: Drug uptake; summary of the method: as §3
[26] = Drug level in mouse blood at 50 mg/kg, iv after 1 hr by microbiological assay; type: ADME, organism-based; set-up: dose 50 mg/kg, route intravenous; settings: read-out: Drug uptake; summary of the method: as §3
[27] = Drug level in mouse blood at 50 mg/kg, iv after 4 hrs by microbiological assay; type: ADME, organism-based; set-up: dose 50 mg/kg, route intravenous; settings: read-out: Drug uptake; summary of the method: as §3
[28] = Drug level in mouse blood at 50 mg/kg, iv after 20 mins by microbiological assay; type: ADME, organism-based; set-up: dose 50 mg/kg, route intravenous; settings: read-out: Drug uptake; summary of the method: as §3
[29] = Drug level in mouse blood at 50 mg/kg, iv after 10 mins by microbiological assay; type: ADME, organism-based; set-up: dose 50 mg/kg, route intravenous; settings: read-out: Drug uptake; summary of the method: as §3

SMILES | MIC [1] | MIC [2] | MIC [3] | MIC [4] | MIC [5] | MIC [6] | MIC [7] | concentration at 0.5 h [9] | concentration at 10 min [10] | concentration at 20 min [11] | concentration at 1 h [12] | concentration at 2 h [13] | concentration at 4 h [14] | also measured
CN(C)S(=O)(=O)c1ccc(CC2=C(C(=O)O)N3C(=O)[C@@H](NC(=O)[C@H](N)c4ccccc4)[C@H]3SC2)cc1 | 50 µg/mL (≈ 94.2 µM) | 500 µg/mL (≈ 942 µM) | 125 µg/mL (≈ 236 µM) | 0.5 µg/mL (≈ 0.942 µM) | 25 µg/mL (≈ 47.1 µM) | 25 µg/mL (≈ 47.1 µM) | 25 µg/mL (≈ 47.1 µM) |  |  |  |  |  |  | 
N[C@@H](C(=O)N[C@@H]1C(=O)N2C(C(=O)O)=C(Cc3cccnc3)CS[C@H]12)c1ccccc1 | 2.5 µg/mL (≈ 5.89 µM) | 2.5 µg/mL (≈ 5.89 µM) | 5 µg/mL (≈ 11.8 µM) | 0.25 µg/mL (≈ 0.589 µM) | 1.25 µg/mL (≈ 2.94 µM) | 2.5 µg/mL (≈ 5.89 µM) | 2.5 µg/mL (≈ 5.89 µM) | 1250 ng/mL | 2850 ng/mL | 1440 ng/mL | 620 ng/mL | 650 ng/mL | 100 ng/mL | Activity [8]: inactive; Activity [15]: inactive; Activity [16]: inactive
N[C@@H](C(=O)N[C@@H]1C(=O)N2C(C(=O)O)=C(Cc3ccccn3)CS[C@H]12)c1ccccc1 | > 500 µg/mL | 12.5 µg/mL (≈ 29.4 µM) | 50 µg/mL (≈ 118 µM) | 1.25 µg/mL (≈ 2.94 µM) | 12.5 µg/mL (≈ 29.4 µM) | 50 µg/mL (≈ 118 µM) | 25 µg/mL (≈ 58.9 µM) |  |  |  |  |  |  | 
N[C@@H](C(=O)N[C@@H]1C(=O)N2C(C(=O)O)=C(CC3CCCCO3)CS[C@H]12)c1ccccc1 (stereo partly drawn) | 10 µg/mL (≈ 23.2 µM) | 5 µg/mL (≈ 11.6 µM) | > 50 µg/mL | 5 µg/mL (≈ 11.6 µM) | 25 µg/mL (≈ 57.9 µM) | > 50 µg/mL | 25 µg/mL (≈ 57.9 µM) |  |  |  |  |  |  | 
N[C@@H](C(=O)N[C@@H]1C(=O)N2C(C(=O)O)=C(Cc3cccc(C(=O)O)c3)CS[C@H]12)c1ccccc1 |  |  |  |  |  |  | 25 µg/mL (≈ 53.5 µM) | 1800 ng/mL | 870 ng/mL | 1050 ng/mL | 1700 ng/mL | 1600 ng/mL | 550 ng/mL | concentration at 10 min [17]: 84200 ng/mL; Activity [8]: inactive; concentration at 0.5 h [18]: 49600 ng/mL; concentration at 20 min [19]: 64200 ng/mL; Drug metabolism [20]: metabolite_notdetected; concentration at 1 h [21]: 26200 ng/mL; Activity [15]: inactive; concentration at 2 h [22]: 13700 ng/mL; concentration at 4 h [23]: 1600 ng/mL; Activity [16]: inactive
N[C@@H](C(=O)N[C@@H]1C(=O)N2C(C(=O)O)=C(Cc3ccccc3C(F)(F)F)CS[C@H]12)c1ccccc1 | > 100 µg/mL | 5 µg/mL (≈ 10.2 µM) | > 100 µg/mL | 0.5 µg/mL (≈ 1.02 µM) | > 100 µg/mL | > 100 µg/mL | > 100 µg/mL |  |  |  |  |  |  | 
CC(=O)OCC1=C(C(=O)O)N2C(=O)[C@@H](NC(=O)[C@H](N)c3ccccc3)[C@H]2SC1 [CEPHALOGLYCIN] | 5 µg/mL (≈ 12.3 µM) | 2.5 µg/mL (≈ 6.17 µM) | 5 µg/mL (≈ 12.3 µM) | 1.25 µg/mL (≈ 3.08 µM) | 1.25 µg/mL (≈ 3.08 µM) | 5 µg/mL (≈ 12.3 µM) | 2.5 µg/mL (≈ 6.17 µM) | 2000 ng/mL | 1700 ng/mL | 2600 ng/mL | 600 ng/mL | 700 ng/mL | 70 ng/mL | concentration at 10 min [17]: 37100 ng/mL; concentration at 0.5 h [18]: 21700 ng/mL; concentration at 20 min [19]: 30200 ng/mL; concentration at 2 h [24]: < 100 ng/mL; concentration at 0.5 h [25]: 11000 ng/mL; concentration at 1 h [26]: 1500 ng/mL; concentration at 4 h [27]: < 100 ng/mL; concentration at 20 min [28]: 40200 ng/mL; concentration at 1 h [21]: 3100 ng/mL; concentration at 10 min [29]: 62400 ng/mL; concentration at 2 h [22]: 200 ng/mL; concentration at 4 h [23]: < 100 ng/mL
COC(=O)CC1=C(C(=O)O)N2C(=O)[C@@H](NC(=O)[C@H](N)c3ccccc3)[C@H]2SC1 | 63 µg/mL (≈ 155 µM) | 16 µg/mL (≈ 39.5 µM) | 63 µg/mL (≈ 155 µM) | 0.5 µg/mL (≈ 1.23 µM) | 8 µg/mL (≈ 19.7 µM) | 31 µg/mL (≈ 76.5 µM) | 16 µg/mL (≈ 39.5 µM) |  |  |  |  |  |  | 
